Test system: Fibroblast
Experiment: Multiplex assay against human fibroblast
Format: toxicity, cell-based
Procedure, shortened: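 Four dyes were applied at seeding to live cells: Hoechst33342, BioTracker Green Microtubule Cytoskeleton Dye, MitoTracker Red and Annexin V Alexa Fluor 680. Imaging after compound addition used a CQ1 microscope at 37°C and 5% CO2. CellPathfinder machine-learning gating then sorted cells into Hoechst high-intensity objects or normal cells, normal cells into healthy, pyknosed or fragmented nuclei, and pyknosed cells into mitotic or apoptotic, with tubulin, mitochondrial-mass and membrane-permeability phenotypes given as per cents of healthy-nucleus cells.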

[1] = 12 h, 1 µM, compound concentration 1 uM, replicate 1
[2] = 12 h, 1 µM, compound concentration 1 uM, replicate 2
[3] = 12 h, 10 µM, compound concentration 10 uM, replicate 1
[4] = 12 h, 10 µM, compound concentration 10 uM, replicate 2
[5] = 24 h, 1 µM, compound concentration 1 uM, replicate 1
[6] = 24 h, 1 µM, compound concentration 1 uM, replicate 2
[7] = 24 h, 10 µM, compound concentration 10 uM, replicate 1
[8] = 24 h, 10 µM, compound concentration 10 uM, replicate 2
[9] = 48 h, 1 µM, compound concentration 1 uM, replicate 1
[10] = 48 h, 1 µM, compound concentration 1 uM, replicate 2
[11] = 48 h, 10 µM, compound concentration 10 uM, replicate 1
[12] = 48 h, 10 µM, compound concentration 10 uM, replicate 2

Structure (SMILES): CN[C@@H](C)C(=O)N[C@H](C(=O)N1CCC[C@H]1C(=O)Nc1snnc1-c1ccccc1)C1CCCCC1 [GDC-0152]
- Population Apoptotic (%) [1]: 70%
- Population Fragmented Nuclei (%) [1]: 14%
- Population Healthy Nuclei (%) [1]: 68%
- Population Hoechst High Intensity Objects (%) [1]: 4%
- Population Membrane Permeable-Phenotype (%) [1]: 1%
- Population Mitochondria Different-Phenotype (%) [1]: 6%
- Population Mitotic Cells (%) [1]: 30%
- Population Normal (%) [1]: 95%
- Population Pyknosed Nuclei (%) [1]: 16%
- Population Tubulin-Different-Phenotype (%) [1]: 38%
- Total Cell Count [1]: 127
- Population Apoptotic (%) [2]: 33%
- Population Fragmented Nuclei (%) [2]: 16%
- Population Healthy Nuclei (%) [2]: 56%
- Population Hoechst High Intensity Objects (%) [2]: 6%
- Population Membrane Permeable-Phenotype (%) [2]: 6%
- Population Mitochondria Different-Phenotype (%) [2]: 9%
- Population Mitotic Cells (%) [2]: 66%
- Population Normal (%) [2]: 93%
- Population Pyknosed Nuclei (%) [2]: 26%
- Population Tubulin-Different-Phenotype (%) [2]: 62%
- Total Cell Count [2]: 121
- Population Apoptotic (%) [3]: 38%
- Population Fragmented Nuclei (%) [3]: 17%
- Population Healthy Nuclei (%) [3]: 59%
- Population Hoechst High Intensity Objects (%) [3]: 6%
- Population Membrane Permeable-Phenotype (%) [3]: 0%
- Population Mitochondria Different-Phenotype (%) [3]: 13%
- Population Mitotic Cells (%) [3]: 61%
- Population Normal (%) [3]: 93%
- Population Pyknosed Nuclei (%) [3]: 22%
- Population Tubulin-Different-Phenotype (%) [3]: 80%
- Total Cell Count [3]: 144
- Population Apoptotic (%) [4]: 24%
- Population Fragmented Nuclei (%) [4]: 26%
- Population Healthy Nuclei (%) [4]: 34%
- Population Hoechst High Intensity Objects (%) [4]: 10%
- Population Mitochondria Different-Phenotype (%) [4]: 10%
- Population Mitotic Cells (%) [4]: 75%
- Population Normal (%) [4]: 90%
- Population Pyknosed Nuclei (%) [4]: 39%
- Population Tubulin-Different-Phenotype (%) [4]: 65%
- Total Cell Count [4]: 150
- Population Apoptotic (%) [5]: 60%
- Population Fragmented Nuclei (%) [5]: 20%
- Population Healthy Nuclei (%) [5]: 63%
- Population Hoechst High Intensity Objects (%) [5]: 2%
- Population Membrane Permeable-Phenotype (%) [5]: 1%
- Population Mitochondria Different-Phenotype (%) [5]: 1%
- Population Mitotic Cells (%) [5]: 40%
- Population Normal (%) [5]: 97%
- Population Pyknosed Nuclei (%) [5]: 16%
- Population Tubulin-Different-Phenotype (%) [5]: 30%
- Total Cell Count [5]: 123
- Population Apoptotic (%) [6]: 37%
- Population Fragmented Nuclei (%) [6]: 22%
- Population Healthy Nuclei (%) [6]: 55%
- Population Hoechst High Intensity Objects (%) [6]: 9%
- Population Membrane Permeable-Phenotype (%) [6]: 2%
- Population Mitochondria Different-Phenotype (%) [6]: 11%
- Population Mitotic Cells (%) [6]: 62%
- Population Normal (%) [6]: 90%
- Population Pyknosed Nuclei (%) [6]: 22%
- Population Tubulin-Different-Phenotype (%) [6]: 61%
- Total Cell Count [6]: 133
- Population Apoptotic (%) [7]: 67%
- Population Fragmented Nuclei (%) [7]: 14%
- Population Healthy Nuclei (%) [7]: 58%
- Population Hoechst High Intensity Objects (%) [7]: 5%
- Population Membrane Permeable-Phenotype (%) [7]: 0%
- Population Mitochondria Different-Phenotype (%) [7]: 21%
- Population Mitotic Cells (%) [7]: 32%
- Population Normal (%) [7]: 94%
- Population Pyknosed Nuclei (%) [7]: 26%
- Population Tubulin-Different-Phenotype (%) [7]: 83%
- Total Cell Count [7]: 135
- Population Apoptotic (%) [8]: 41%
- Population Fragmented Nuclei (%) [8]: 33%
- Population Healthy Nuclei (%) [8]: 34%
- Population Hoechst High Intensity Objects (%) [8]: 8%
- Population Membrane Permeable-Phenotype (%) [8]: 16%
- Population Mitochondria Different-Phenotype (%) [8]: 22%
- Population Mitotic Cells (%) [8]: 58%
- Population Normal (%) [8]: 91%
- Population Pyknosed Nuclei (%) [8]: 31%
- Population Tubulin-Different-Phenotype (%) [8]: 68%
- Total Cell Count [8]: 157
- Population Apoptotic (%) [9]: 47%
- Population Fragmented Nuclei (%) [9]: 23%
- Population Healthy Nuclei (%) [9]: 60%
- Population Hoechst High Intensity Objects (%) [9]: 1%
- Population Membrane Permeable-Phenotype (%) [9]: 0%
- Population Mitochondria Different-Phenotype (%) [9]: 1%
- Population Mitotic Cells (%) [9]: 52%
- Population Normal (%) [9]: 98%
- Population Pyknosed Nuclei (%) [9]: 16%
- Population Tubulin-Different-Phenotype (%) [9]: 48%
- Total Cell Count [9]: 132
- Population Apoptotic (%) [10]: 57%
- Population Fragmented Nuclei (%) [10]: 38%
- Population Healthy Nuclei (%) [10]: 44%
- Population Hoechst High Intensity Objects (%) [10]: 5%
- Population Membrane Permeable-Phenotype (%) [10]: 2%
- Population Mitochondria Different-Phenotype (%) [10]: 14%
- Population Mitotic Cells (%) [10]: 42%
- Population Normal (%) [10]: 94%
- Population Pyknosed Nuclei (%) [10]: 17%
- Population Tubulin-Different-Phenotype (%) [10]: 67%
- Total Cell Count [10]: 159
- Population Apoptotic (%) [11]: 76%
- Population Fragmented Nuclei (%) [11]: 23%
- Population Healthy Nuclei (%) [11]: 45%
- Population Hoechst High Intensity Objects (%) [11]: 6%
- Population Membrane Permeable-Phenotype (%) [11]: 0%
- Population Mitochondria Different-Phenotype (%) [11]: 22%
- Population Mitotic Cells (%) [11]: 23%
- Population Normal (%) [11]: 93%
- Population Pyknosed Nuclei (%) [11]: 31%
- Population Tubulin-Different-Phenotype (%) [11]: 81%
- Total Cell Count [11]: 145
- Population Apoptotic (%) [12]: 44%
- Population Fragmented Nuclei (%) [12]: 39%
- Population Healthy Nuclei (%) [12]: 42%
- Population Membrane Permeable-Phenotype (%) [12]: 19%
- Population Mitochondria Different-Phenotype (%) [12]: 17%
- Population Mitotic Cells (%) [12]: 55%
- Population Pyknosed Nuclei (%) [12]: 18%
- Population Tubulin-Different-Phenotype (%) [12]: 88%
- Total Cell Count [12]: 159

Source: ChEMBL document CHEMBL5058577, “EUbOPEN Chemogenomics Library 2 (Multiplex)” (2022)
